System: MS2 coat protein
Assay: apparent Kd, MS2 coat protein; higher = weaker binding; RNA-MaP array; FMN 200 µM where present
How it was run: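 Stalled E. coli RNA polymerase transcribed each design on Illumina sequencing-chip clusters. The clusters were titrated with SNAP-549-labelled MS2 coat protein, starting at 0.7 or 1.5 nM and doubling up to 3 µM, first without ligand and then with constant ligand, in 100 mM Tris-HCl pH 7.5, 80 mM KCl, 4 mM MgCl2, BSA, DTT, yeast tRNA and Tween-20. Green signal was normalised to red-channel RNA signal and to the control-cluster median Fmax. The apparent Kd is the median of filtered binding-curve fits made for each cluster.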

[1] = designed as: OFF switch for flavin mononucleotide, no ligand
[2] = ligand present: flavin mononucleotide, designed as: OFF switch for flavin mononucleotide
[3] = designed as: ON switch for flavin mononucleotide, no ligand
[4] = ligand present: flavin mononucleotide, designed as: ON switch for flavin mononucleotide

Sequence	apparent Kd [1]	apparent Kd [2]	apparent Kd [3]	apparent Kd [4]
AAUUUACAUGAGGAUCACCCAUGUCAGGAUAUGGUUUUAUUUUUUUCUUUUUUUGAUUCCAGAAGGGACAGUUA	148 nM	79.6 nM	–	–
GGAGCCGGCACUGAGGAUAUUCAUAUUAAAACAUGAGGAUCACCCAUGUAGGCCAGAAGGCCUUGGGAGAAGGCAGGUCGGCCCG	–	–	381 nM	28.4 nM
UAGUAGUGAGGAUAUACAUGGAUAUACAUUCAUGUGGACCUACAUGAGGAUCACCCAUGUAGAAGGCACUACUA	41.9 nM	91.4 nM	–	–
AAUGCCGUAGGAUAUAUAUGGCAGAUCGCACGUCCUGAAAGACAUGAGGAUCACCCAUGUAGAAGGGCGGAAAC	14.7 nM	17 nM	–	–
AUGGUGCAGGUACAGGAUAUGUUGCUCGUAACAUGAGGAUCACCCAUGUACCUAUGAGAUUAAAUGCAGAAGGGUGCACACCAAA	–	–	538 nM	20.6 nM
ACGACGAAAGUCGAACGAUGAUCGAGAAGGACAUGAGGAUCACCCAUGUUCCCUGUAACAGGCAUGUAGGAUAUCGAUCAUCGA	3.99 nM	7.18 nM	–	–
UCGACCAGCGCCAGUCGAACAUGAGGAUCACCCAUGUACUCCAGAAGGCCGCCCAAGAACGGAGUGGAGGAUAUGGAGGUUCUC	–	–	37.7 nM	33.2 nM
AAAAAAAAAGUAGAGGAUAUCCAAAUGGCUACAUGAGGAUCACCCAUGUGAAGAAAAGCACAUGAGGAGAAGGCUACAAAAAAAAA	–	–	26.7 nM	13.5 nM
CCCGUGUUAGGAUAUACGGCACACCCGCCAGCGGGUAUAUAGUAGAAGGAACAUGAGGAUCACCCAUGUAUAGC	16.1 nM	46.6 nM	–	–
CUAGUAUAUCAGGAUAUGAUUUUGUGUAGUUGGUCAGAAGGGAUGACAUGAGGAUCACCCAUGUUAAGGGAUGA	94.2 nM	108 nM	–	–
AAGAAACAUGAGGAUCACCCAUGUGAGGAUAUGAAAAAGAAAAGAAAAGAAAGAAGAAUCAGAAGGCACAAAGC	26 nM	32.7 nM	–	–
GCGUCAGAAUUAAUUGUGACAUACAGAAGGCAAAAGUAAGGAUAAGACAUGAGGAUCACCCAUGUUGAGGAUAUGUAGAGAAUC	10.7 nM	8.64 nM	–	–
AAUAUGAGCUGGAAUAAACCUGAAACAUGAGGAUCACCCAUGUAGGAUAUCAGCACGAUAAGUGCUGAGAAGGACAACCAGCUC	14.6 nM	16.6 nM	–	–
ACUACUUAGUGAGGAUAUACAUAAUUUAUAACUGUAGAAGGCACAAACCUCAAUACAUGAGGAUCACCCAUGUGGUAUAUCUAU	188 nM	380 nM	–	–
AGUGUCAUCGAGAAGGCUUCAACAUGAGGAUCACCCAUGUUGUAAUAUGGGAGGAUAUCGAUGAUACAGCUACGUUUCGUAGCA	–	–	7 nM	5.03 nM
GAUACACAUGAGGAUCACCCAUGUGAGGAUAUGCGUACGUUGUCCGUAGGCGACGUGCGCAGAAGGCGCGUGAG	52.6 nM	84 nM	–	–
UGGUACAUCGGAGGAUAUCAUGUAGAUACAUGAGGAUCACCCAUGUCGUACGAUAGUACGGAGAUUGAGAAGGCCGAUGUACCU	–	–	30.5 nM	16.6 nM
GGAUCGAAUGUGAGGAUAUGCUGGUCCUUGGAUCAGCAGAAGGCACAUGAGGAUCACCCAUGUGGUAACGGUCC	–	554 nM	–	–
AUUUAAAUGUCAGGAUAUGUUAGUUUAUACAUAGUAGAAGGGAUAAUUAUACUCAUGUACAUGAGGAUCACCCAUGUUAAAUCA	–	–	212 nM	98.5 nM

Sequence	apparent Kd [1]	apparent Kd [2]	apparent Kd [3]	apparent Kd [4]
GAUCAACAUGAGGAUCACCCAUGUGAGGAUAUGAUACUAUGUACUUCGGUACAUAGUAUCAGAAGGCACAUUGA	87.2 nM	367 nM	–	–
CUGAUGUCAGGAUAUCAGAAAAGGUGCGAGGACGCACCAAAUGAGAAGGGACAUGAGGAUCACCCAUGUAAAAC	22.3 nM	139 nM	–	–
UCGUACAUUCGAGGAUAUCGGUGAUAAAUAAUACGAGAAGGCGAUUGUGGGCAUAACGCCUUAGACAUGAGGAUCACCCAUGUA	–	–	75.6 nM	51.5 nM
AAGUCGAGCGUGAGGAUAUCGUUUGAACGACAGAGCGAGAAGGCACAUGAGGAUCACCCAUGUGAUUAAGCUCG	15.6 nM	19.9 nM	–	–
UCUAGACAUGAGGAUCACCCAUGUCGAUAUGGCGCAGGAUAUCGGUACUCAUAGAGUACGCGAGAAGGGUGACUUC	–	–	343 nM	48.4 nM
GGGUACAUCGGAGGAUAUCAUGUAAAUACAUGAGGAUCACCCAUGUCGGUGGAGACAUCGGAGAUUGAGAAGGCCGAUGUACCG	–	–	–	12.7 nM
UUUUCAUCAUCAGGAUAUUAACGUGGGCUACUUUAAGAAGGGAUAGUGGGAGAGCACGUGAAACAUGAGGAUCACCCAUGUUGU	–	–	12.2 nM	9.73 nM
CUUGUUUAUGUGAGGAUAUACUGUUAGUAAUGUUUGUAGAAGGUACAUGAGGAUCACCCAUGUUUAUUUUUUUU	20.5 nM	19.7 nM	–	–
CGCGAACAGGUUAACAUGAGGAUCACCCAUGUGGACUCAUGGUAGGAUAUCGGGAAGGAGGAAACCGAGAAGGGCUGGUGAGCC	–	–	634 nM	443 nM
CGAUGACUGGUGAGGAUAUCGUGUUCGAAAGAACGUGAGAAGGCACAUGAGGAUCACCCAUGUGAUCCUCAUCG	29.8 nM	206 nM	–	–
UAGAAGUCAGGAUAUGCAUGGCGGGACUUGCGUCGUGGCGUGCAGAAGGGACAUGAGGAUCACCCAUGUAAAGC	49 nM	43 nM	–	–
GUCAGCUCGUGAGGAUAUACAUGUGCUGGAGACAGCACUAUUAAGAUCACAUGAGGAUCACCCAUGUAGAAGGCACGAGCUGAU	50.4 nM	620 nM	–	–
AACUGACAUGAGGAUCACCCAUGUCAGGAUAUGCUUCAUAAAAACAAACAAAAAUGAUGCAGAAGGGACAUGGA	16.6 nM	41.6 nM	–	–
GUCGCUAGAGGAUAUACAAUGGUAUAUGAUCCUAGUGACAUACAUGAGGAUCACCCAUGUAGAAGGCUAGUAUU	23.5 nM	19 nM	–	–
GUAGCAUACCGAGGAUAUUCAUAUAAUAAAUAAACAUGAGGAUCACCCAUGUGGCGAAAGCCUAGGGAGAAGGCGGAAUGCUAC	–	–	240 nM	22.6 nM
AAAUUUAACGAAGGAUAUGCUGACAUGAGGAUCACCCAUGUGUGCCUUGUGUUGCUGAUUAGGUUGCAGAAGGUCGUAUACAUA	330 nM	1230 nM	–	–
GGUCGUCACAUGAACAUGAGGAUCACCCAUGUAAAUUCUCAUGAGGAUAUGGAUCCUAAUUGGAUCCAGAAGGCAUGGACGACC	–	–	1090 nM	333 nM
ACAUGAUAUGUAGGAUAUCACAUUAAUUGAUUAAUAUUUGAAUAUAGGAUUUGAGAAGGACAUUUACAUGAGGAUCACCCAUGU	20.1 nM	14.4 nM	–	–
UCGUUCCGUGUAGGAUAUUGGCCUUCUCUGGGCCGAGAAGGACAUGAGGAUCACCCAUGUAUGUUAUUAUCGCGCGUGGCGCAU	26.9 nM	84.9 nM	–	–

Sequence	apparent Kd [1]	apparent Kd [2]	apparent Kd [3]	apparent Kd [4]
GAAUUCGCAUGAGGAUAUGCACUCAUUUCAUGUGCAGAAGGUAUAACAUUAGACAUGAGGAUCACCCAUGUAUUAGUCAUUAAC	–	–	10.1 nM	9.37 nM
ACACAUGAGGAUCACCCAUGUAGCUGGCGUCUGUGCCAGCCACAGGAUAUACGGCAACACAAGCCGUAGAAGGGUGAUAAACAC	–	–	85.3 nM	36.5 nM
GACUGACAUGAGGAUCACCCAUGUAUUCAAACAUGAGGAUAUAUAACACAUCAUCGACGGAUAGAAGGCAUAGAUA	–	–	128 nM	124 nM
CAGAAGUCAGGAUAUCCUGCUCGUCACUUGCGUGAUGAGUAGGAGAAGGGACAUGAGGAUCACCCAUGUAAAGU	68.9 nM	95 nM	–	–
AAGUCAGCAGGAUAUGCGAUGGUGUACUAGGUAGUUUACCCACAUGAGGAUCACCCAUGUAGAAGGGCUGGCUA	59.1 nM	148 nM	–	–
CAGUACUGAGGAUAUACAUGAGGAUCACCCAUGUGUCCUAGCUAGGAAACUAGCAUUAGUAGAAGGCAGUACUG	18.9 nM	300 nM	–	–
ACCAUGGUACAGAAGGGCAAUUUAUUUAUUUAUUAUUUAGUACUGCAUUGCAGGAUAUGUUUAACAUGAGGAUCACCCAUGUAC	–	–	31.8 nM	21.4 nM
CAGCACGGAAACAAAGUCUUCGGACAUGAGGAUCACCCAUGUGAGGAUAUGCCUACUAAAAGUAGGCAGAAGGCACGCGUGCUG	17.1 nM	62.6 nM	–	–
CUCUUGUCAGGAUAUCUUACAUAACAAUCGUAGUUACCAUUGGAGAAGGGACAUGAGGAUCACCCAUGUUAGCC	23.8 nM	46.5 nM	–	–
CCGGGUUAUGUUAGGAUAUGUAGGCCGCAACCGGAACAGAAGGGACAUGAGGAUCACCCAUGUGAUAUUCCCGG	23.3 nM	30.8 nM	–	–
CUUGUGUUAGGAUAUGCGCCCUGCAGAAGCAGGGCCAGAGAGCAGAAGGAACAUGAGGAUCACCCAUGUGUGAC	65.5 nM	53.7 nM	–	–
GCUACGCCUGACAUGAGGAUCACCCAUGUUAGAUUGUUAUGUCAGGAUAUAGUCUAGAAACUAGACUAGAAGGGAUGUGUAGCU	–	–	872 nM	112 nM
CAUACAGUAGUUAGGAUAUUGCAACGUACACGGAACGAGAAGGGACAUGAGGAUCACCCAUGUAGAUUGUAAAG	21.8 nM	21.1 nM	–	–
CUUUUGUGAGGAUAUUAGUAGUAAAUGAUUAAAAUUAUUACUGAGAAGGCACAUGAGGAUCACCCAUGUUCCUC	45.1 nM	655 nM	–	–
AUAUUUUUGUAGAAGGUACGUGAUUAGUCAAAGUAAGGAUAUACUGACAUGAGGAUCACCCAUGUUUUAAUAGUUAACAGUUCU	–	–	12.9 nM	8.01 nM
UUUUGGUAAGGAUAUGCGUAGAUCUCGGAAACGAGAUCUACGCAGAAGGUACAUGAGGAUCACCCAUGUUGAUU	24.2 nM	83.3 nM	–	–
UUGUUGUAUGUAGGAUAUGCAUAUUGUUAUUAUGCAGAAGGACAUGAGGAUCACCCAUGUAUGUUAUUAUUAUGUGUUAUGUGU	39.3 nM	63.9 nM	–	–
GGGCGUGAAGGAUAUACAUGAGGAUCACCCAUGUGGGAGGAGAGUGGUGAGGAGGCUGGUAGAAGGUCAGGAGG	39.1 nM	32.9 nM	–	–

Reference: the EternaBench riboswitch data
